Source: PubChem BioAssay
KCNK9 inh = blocks the human KCNK9 two-pore domain potassium channel; Q9NPC2; HEK293 KCNK9, FluxOR thallium flux fluorescence; stronger effect = lower value; B-score at 10 µM; 1.2% of 310,000 active;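 active = ratio B-score over 3 SD below the library mean, with starting fluorescence within 5 SD of its mean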;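 also: negative B-score means less thallium flux so channel inhibition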
KCNQ1 pot = human KCNQ1 channel potentiation or activation; B-score at 10 µM; 0.35% of 310,000 active; CHO-K1 KCNQ1, thallium flux FluxOR fluorescence; stronger effect = higher value; AID 2648; P51787;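 active = fluorescence ratio B-score, a plate-corrected score, at least three library SD, with initial intensity B-score within 5 SD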
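Doses: Single concentration per compound, DMSO matched to controls | Test system: KCNQ1-transfected CHO-K1 cells | Timing: 90 min dye loading and 20 min compound exposure, both at room temperature | Measured by: Kinetic FluxOR thallium fluorescence, 10-s 1-Hz baseline, 110-s post-stimulus read | Medium: Assay buffer with matched DMSO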
KCC2 mod = modulators of human KCC2 chloride dependent transport. Q9H2X9. KCC2 cells, thallium flux FluoZin-2 fluorescence. B-score of Tl+ flux slope (higher = more flux/activation; lower = inhibition) at 10 µM. 2.2% of 190,000 active. AID 1456;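 active = thallium flux slope and its plate-corrected score both differing from the plate sample mean at a set confidence after two filtering rounds, in either direction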;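 also: slope of fluorescence scaled to starting intensity during 10 to 20 s after thallium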
KCNK3 inh = human KCNK3 channel inhibition, primary screen; 0.84% of 340,000 active; CHO-KCNK3 thallium flux, FluxOR fluorescence; stronger effect = lower value; O14649; B-score at 10 µM;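 active = B-score under library mean minus 4 SD, starting fluorescence ratio at most library mean plus 5 SD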;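 also: more negative B-score means stronger inhibition of thallium flux through KCNK3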
KCNQ1 inh = human KCNQ1 channel inhibition. P51787. CHO-K1 KCNQ1, FluxOR thallium flux fluorescence; stronger effect = higher value. B-score at 10 µM. 1.3% of 310,000 active;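 active = compounds whose thallium flux B-score, printed positive for inhibition, exceeds three library SD while starting fluorescence stays within three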;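 also: channel opened by potassium depolarization with thallium stimulus after 20 min compound exposure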
hERG rescue = hERG (human) protection from proarrhythmic block; 0.51% of 310,000 active; Q12809; CHO-hERG, FluxOR thallium flux, dofetilide IC70 present; activation (rescue from dofetilide block), less the hit threshold, % at 10 µM;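 active = activation above the mean of controls blocked by dofetilide plus 5 SD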;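 also: thallium influx through hERG after potassium depolarization seen as dye fluorescence rise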
KCC2 sec1 = KCC2 (human) modulation, secondary assay; shares compounds with KCC2 mod; HEK293-KCC2, thallium flux, FluoZin2 fluorescence; stronger effect = higher value; normalised thallium flux (F/F0 slope) at 10 µM; 15% of 3,700 active;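 active = thallium flux slope above the same plate's solvent-only control mean plus 3 SD; inconclusive = the two replicate wells disagree; inactive = no significant difference from solvent-only control wells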
KCC2 bumet counter = thallium flux persisting under bumetanide in KCC2 cells, counter-screen secondary assay; shares compounds with KCC2 mod; HEK293-KCC2 + bumetanide/ouabain, thallium flux FluoZin2; stronger effect = higher value; normalized thallium flux at 10 µM; 49% of 3,700 active;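 active = thallium entry rate above the same plate's blocked-transporter control wells by more than 3 SD; inconclusive = the two repeat wells disagree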;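 also: raw slope of fluorescence over initial fluorescence between 10 and 20 s after thallium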
KCC2 secondary2 = confirmation of human KCC2 transport modulators; shares compounds with KCC2 mod; HEK293-KCC2, thallium flux FluoZin2 fluorescence; actives lie on both sides; F/F0 rise rate, 10–20 s post-thallium; normalized thallium flux at 10 µM; 23% of 3,700 active; AID 1715;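 active = thallium flux slope more than 3 SD above or below the plate's solvent-only control mean, mostly below; inconclusive = the two repeat wells disagreed; inactive = no significant shift from solvent-only controls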
HEK293 Tl flux = parental HEK flux effect, counter-screen | HEK293 parental cells, thallium flux FluoZin2, ouabain; baseline-ratio fluorescence slope, 10–20 s after thallium | 46% of 3,700 active | thallium flux rate (normalised fluorescence) at 10 µM | AID 1716 | shares compounds with KCC2 mod;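 active = thallium flux rate significantly above the same plate's solvent-only control wells, beyond their mean plus 3 SD; inconclusive = the two replicate wells gave conflicting results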
KCC2 ouabain = confirmation of human KCC2 modulators with ouabain. shares compounds with KCC2 mod. HEK293-KCC2, thallium flux FluoZin2 fluorescence; bidirectional: low = inhibitor, high = activator. raw Tl+ flux slope (below DMSO = inhibition, above = activation) at 10 µM. 48% of 3,700 active;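 active = thallium flux slope beyond 3 SD from same-plate DMSO control mean in most replicates, usually higher, sometimes lower; inconclusive = repeat tests gave conflicting results; inactive = no significant difference from controls in most replicates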;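 also: slope of initial-normalized fluorescence between seconds 10 and 20 after thallium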
HEK counter2 = counter-screen for KCC2 modulators: effect in parental HEK293 cells. thallium flux FluoZin-2 fluorescence slope. 33% of 3,700 active. thallium flux slope at 10 µM. shares compounds with KCC2 mod;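 active = thallium flux slope above the same plate's solvent-control mean plus 3 SD in both duplicate wells; inconclusive = duplicate wells that disagreed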;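 also: run without ouabain in cells lacking the KCC2 cotransporter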
Numbers stand for hits; i = inactive; ? = inconclusive; nt = no result shown. Sampled rows, rich in hits. Any-hit rate of the full collection: about 4.1%.

SMILES	KCNK9 inh	KCNQ1 pot	KCC2 mod	KCNK3 inh	KCNQ1 inh	hERG rescue	KCC2 sec1	KCC2 bumet counter	KCC2 secondary2	HEK293 Tl flux	KCC2 ouabain	HEK counter2
NN(Cc1ccccc1)C(=S)Nc1ccc(Cl)c(Cl)c1	i	i	nt	i	i	i	nt	nt	nt	nt	nt	nt
C1=C(c2ccccc2)Nc2ncnn2C1c1ccccc1 (stereo not drawn)	i	i	nt	i	i	i	nt	nt	nt	nt	nt	nt
COc1ccc(C(=O)NC(=O)COC(=O)C2CC2C)cc1 (stereo not drawn)	nt	nt	nt	i	nt	nt	nt	nt	nt	nt	nt	nt
COc1ccccc1OCCOc1ccc(/C=C2/C(=N)N3OC(C)=CC3=NC2=O)cc1OC	i	i	nt	i	i	i	nt	nt	nt	nt	nt	nt
CCN(CCCNC(=O)COc1cc(=O)n(CC)c2ccccc12)c1ccccc1	i	i	4.56	i	i	i	i	i	?	0.0063	i	i
O=C(Oc1cc(-c2ccccc2)no1)c1ccc(Cl)cc1	i	i	-5.5	i	i	i	i	i	i	i	i	i
Cn1nnnc1SCC(=O)N1c2ccccc2Sc2ccccc21	i	i	nt	i	i	i	nt	nt	nt	nt	nt	nt
Cc1cccc(C(=O)Nc2cccc(C(=O)N3CCOCC3)c2)c1	i	i	4.3	i	i	i	i	i	i	i	i	i
Cc1cc(NC(=O)CSC2=NS(=O)(=O)c3cc(F)ccc3N2)no1	i	i	nt	i	i	i	nt	nt	nt	nt	nt	nt
Nn1c(COc2ccc(Cl)cc2)n[nH]c1=S	i	i	-3.3	i	i	i	i	i	?	i	0.035	i
C[C@@H]1CN([C@H](C)CO)C(=O)c2cc(NS(=O)(=O)c3cn(C)cn3)ccc2O[C@H]1CN(C)C(=O)Nc1ccccc1	nt	nt	nt	i	nt	nt	nt	nt	nt	nt	nt	nt
Cc1csc(=O)n1CCC(=O)OCC(=O)c1c(N)n(CC(C)C)c(=O)n(C)c1=O	i	i	nt	i	i	i	nt	nt	nt	nt	nt	nt
CCc1ccc(/C=N/n2c(COc3ccccc3)n[nH]c2=S)cc1	i	i	nt	i	i	i	nt	nt	nt	nt	nt	nt
S=c1[nH]nc(CSCCOc2ccccc2)o1	i	i	i	i	i	i	nt	nt	nt	nt	nt	nt
C/C(=N\NC(=O)c1cccc([N+](=O)[O-])c1)c1ccncc1	i	i	i	i	i	i	nt	nt	nt	nt	nt	nt
C=C(C)CNC(=S)N/N=C/c1c(F)cccc1F	i	i	15.8	i	i	i	0.0204	0.0479	?	0.0229	0.0303	0.025
O=C(C1CCN(S(=O)(=O)c2cccs2)CC1)N1CCc2ccccc2C1	i	i	-4.11	i	i	i	i	i	0.0236	i	0.0176	i
COc1ccc(NC(=O)C(OC(=O)Cn2cnc3c2c(=O)n(C)c(=O)n3C)c2ccccc2)cc1Cl (stereo not drawn)	nt	nt	nt	i	nt	nt	nt	nt	nt	nt	nt	nt
O=C(Cc1ccc(-n2cccc2)cc1)N1CCN(c2ccccc2F)CC1	i	i	-6.8	i	i	i	i	i	i	i	0.016	i
CC(/C=C/c1ccco1)=N\NC(=O)c1cc(Cl)ccc1O	i	i	13.1	i	i	i	0.0156	0.0259	i	?	0.0324	i
COc1cccc(OC)c1C(=O)NC(=S)N1CCCCC1c1cccnc1 (stereo not drawn)	i	i	nt	i	i	i	nt	nt	nt	nt	nt	nt
COc1ccc(Cl)cc1S(=O)(=O)N1CCCC(C(=O)NCc2ccccn2)C1 (stereo not drawn)	i	i	nt	i	i	i	nt	nt	nt	nt	nt	nt
COc1ccccc1C(=O)Nc1ccnn1C1CCN(CC2CC=CCC2)CC1 (stereo not drawn)	i	i	nt	i	i	i	nt	nt	nt	nt	nt	nt
CN(Cc1ccccc1)C(=S)NC(=O)c1ccccc1	i	i	65	i	i	i	0.056	0.16	0.07	0.085	0.13	0.036
O=C(Nc1ccccc1)SC1CCCCC1	nt	nt	nt	i	nt	nt	nt	nt	nt	nt	nt	nt
SMILES	KCNK9 inh	KCNQ1 pot	KCC2 mod	KCNK3 inh	KCNQ1 inh	hERG rescue	KCC2 sec1	KCC2 bumet counter	KCC2 secondary2	HEK293 Tl flux	KCC2 ouabain	HEK counter2
O=C(COc1coc(CN2CCCc3ccccc32)cc1=O)Nc1cccc([N+](=O)[O-])c1	i	i	nt	i	i	i	nt	nt	nt	nt	nt	nt
CCN(CC(=O)Nc1ccc2c(c1)OCCO2)C(=O)COc1ccc(C)cc1	i	i	nt	i	i	i	nt	nt	nt	nt	nt	nt
N#C/C(=C/c1ccc(N2CCCC2)c([N+](=O)[O-])c1)c1nc2ccccc2[nH]1	i	i	i	i	i	i	nt	nt	nt	nt	nt	nt
O=C(CCN1C(=O)c2ccccc2S1(=O)=O)Nc1nc2c(s1)CCCC2	i	i	-3.8	i	i	i	i	i	i	i	0.015	i
O=C(c1cc(COc2ccc(F)cc2Cl)on1)N1CCC(OCc2cccnc2)CC1	i	i	nt	i	i	i	i	i	i	i	0.0297	i
COc1ccc(OCC(=O)N2c3ccc(C)cc3C3CN(C)CCC32)cc1 (stereo not drawn)	i	i	i	i	i	i	nt	nt	nt	nt	nt	nt
COc1ccc(C(=O)NNC(=S)NC(=O)c2cc(-c3ccccc3)nc3ccccc23)cc1	i	9	6.6	i	i	i	i	0.017	i	0.022	0.026	0.015
COc1ccccc1CNC(=O)COC(=O)c1cccc(-n2cnnn2)c1	nt	nt	nt	i	nt	nt	nt	nt	nt	nt	nt	nt
Cc1ccc2c(c1)c(N=NC(N)=S)c(O)n2Cc1ccccc1	i	i	4.3	i	i	i	i	0.0075	i	0.011	i	0.014
S=c1[nH]nc(-c2ccc3ccccc3n2)n1Cc1ccccc1	i	i	9.2	i	i	i	0.015	0.027	i	0.029	0.031	0.016
O=C(NCc1cccs1)C1CCN(c2nc3ccccc3o2)CC1	i	i	nt	i	i	i	i	i	i	i	0.016	i
CCOc1ccc(NC(=O)CSc2nnnn2-c2ccc(C(N)=O)cc2)cc1	i	i	nt	i	i	i	nt	nt	nt	nt	nt	nt
CC(C)CN1C(=O)C(=O)N(CC(=O)c2ccc3c(c2)CCCC3)C1=O	nt	nt	nt	i	nt	nt	nt	nt	nt	nt	nt	nt
O=C(OCn1ncc(Cl)c(Cl)c1=O)c1ccc(C(F)(F)F)cc1	i	i	i	i	i	i	nt	nt	nt	nt	nt	nt
CC(=O)Nc1sc(C)c(C)c1C(=O)OCC(=O)N(C)c1c(N)n(Cc2ccccc2)c(=O)[nH]c1=O	i	i	nt	i	i	i	nt	nt	nt	nt	nt	nt
